Data taken from ChEMBL document CHEMBL3867427, “Cytotoxic Guanidine Alkaloids from a French Polynesian Monanchora n. sp. Sponge” (J Nat Prod, 2016).

Experiments:
[1] = Cytotoxicity against human KB cells assessed as inhibition of cell proliferation at 10 uM after 72 hrs by cell titer 96 aqueous one solution based assay; type: functional
Outline: (§1)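 KB cells in D-MEM with 10% FCS and antibiotics/fungizone under 5% CO2. 600 cells/well treated 24 h after seeding, 1% DMSO final, against DMSO controls. After 72 h, CellTiter 96 AQueous One for 3 h at 37 °C, absorbance 490 nm. Inhibition = [1 − (OD490 treated/OD490 control)] × 100, triplicate; mean ± SE.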

[2] = Cytotoxicity against human KB cells assessed as inhibition of cell proliferation at 1 uM after 72 hrs by cell titer 96 aqueous one solution based assay; type: functional; outline: as §1
[3] = Antiproliferative activity against human KB cells after 72 hrs by cell titer 96 aqueous one solution based assay; type: functional
Outline: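 KB cells (NCI origin) in D-MEM with 10% fetal calf serum, penicillin, streptomycin and fungizone under 5% CO2. 600 cells/well, dosed 24 h after plating from DMSO stocks (1% DMSO final; DMSO-only controls). 72 h exposure, then CellTiter 96 AQueous One for 3 h at 37 °C, A490. IC50 (50% inhibition) from 5 nM–100 μM in separate duplicate experiments.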

[4] = Antiproliferative activity against human HCT116 cells at 1 to 10 uM after 72 hrs by cell titer 96 aqueous one solution based assay relative to control; type: functional, HCT-116
[5] = Antiproliferative activity against human HL60 cells after 72 hrs by cell titer 96 aqueous one solution based assay; type: functional; settings: HL-60, 72 h
[6] = Antiproliferative activity against human HL60 cells at 1 to 10 uM after 72 hrs by cell titer 96 aqueous one solution based assay relative to control; type: functional, HL-60
[7] = Antiproliferative activity against human MRC5 cells after 72 hrs by cell titer 96 aqueous one solution based assay; settings: MRC5, 72 h
[8] = Antiproliferative activity against human MRC5 cells at 1 to 10 uM after 72 hrs by cell titer 96 aqueous one solution based assay relative to control; settings: mrc5, 72 h
[9] = Antiproliferative activity against human HCT116 cells after 72 hrs by cell titer 96 aqueous one solution based assay; type: functional; settings: HCT-116, 72 h
[10] = Antiproliferative activity against mouse B16F10 cells after 72 hrs by neutral red staining based assay; type: functional, cell-based; settings: B16-F10, 72 h
Outline: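 Murine B16F10 (ATCC) in DMEM with pyruvate, 10% FBS, 2% glutamine, 1% pen-strep, 37 °C, 5% CO2. 20 000 cells/well dosed 24 h later (1% DMSO final). After 72 h, PBS rinse, neutral red 40 μg/mL for 3 h at 37 °C, destain with acetic acid/EtOH/H2O 1:50:49 for 30 min at RT, A540. IC50 over 10 ng/mL–10 μg/mL, separate duplicates.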

[11] = Antiproliferative activity against mouse B16F10 cells at 1 to 10 uM after 72 hrs by neutral red staining based assay relative to control; type: functional, B16-F10
Outline: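 B16F10 cells in supplemented DMEM at 37 °C, 5% CO2, 20 000/well, treated 24 h after plating with 1% DMSO final. After 72 h exposure, neutral red uptake (40 μg/mL, 3 h, 37 °C), acid-ethanol destain, absorbance 540 nm. Inhibition = [1 − (OD540 treated/OD540 control)] × 100 from triplicate experiments.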

[12] = Antiproliferative activity against human MDA435 cells after 72 hrs by cell titer 96 aqueous one solution based assay; type: functional; settings: MDA-MB-435, 72 h
[13] = Antiproliferative activity against human MDA435 cells at 1 to 10 uM after 72 hrs by cell titer 96 aqueous one solution based assay relative to control; type: functional, MDA-MB-435

SMILES	inhibition at 10 µM [1]	inhibition at 1 µM [2]	IC50 [3]	Activity [4]	IC50 [5]	Activity [6]	IC50 [7]	Activity [8]	IC50 [9]	IC50 [10]	Activity [11]	IC50 [12]	Activity [13]
CC[C@H]1C=CCC[C@@]2(C[C@@H]3CC[C@@H]4C[C@]5(CCC[C@@H](C)O5)NC(=[N+]43)N2)O1	84%	0%											
CC[C@H]1C=CCC[C@@]2(C[C@@H]3CC[C@@H]4[C@H](C(=O)OCCCCCCCCCCCCCCCC(=O)O)[C@]5(CCC[C@@H](C)O5)NC(=[N+]34)N2)O1	97%	85%	0.5 to 0.6 µM										
CCCCCCC[C@@H]1N=C(N)N2CCCC2=C1C(=O)OCCCCNC(=N)N	100%	80%	0.1 to 0.2 µM										
CCCCCCCC[C@@H]1N=C(N)N2CCCC2=C1C(=O)OCCCCNC(=N)N	100%	86%	0.3 µM	100%	8 to 9.1 µM	100%	3.6 to 4.1 µM	100%	3.4 to 4.2 µM				
CC[C@H]1C=CCC[C@@]2(C[C@@H]3CC[C@@H]4[C@H](C(=O)OCCCCCCCCCCCCCCCCCC(=O)N(CCCN)CCCC(N)=O)[C@]5(CCC[C@@H](C)O5)NC(=[N+]34)N2)O1	100%	100%	0.05 to 0.07 µM							0.8 to 0.85 µM	100%		
CCCCCCCCC[C@@H]1N=C(N)N2CCCC2=C1C(=O)OCCCCNC(=N)N	100%	97%	0.03 µM										
CCCCCCC[C@@H]1N=C(N)N2CCCC2=C1C(=O)O	96%	61%	6.7 to 7.7 µM	100%	3.8 to 7.1 µM	100%			9.9 µM			9.3 to 11 µM	100%
CC[C@H]1C=CCC[C@@]2(C[C@@H]3CC[C@@H]4[C@H](C(=O)OCCCCCCCCCCCCCCCC(=O)O)[C@]5(CCCCO5)NC(=[N+]34)N2)O1	95%	80%	0.5 to 0.6 µM										
CCCCCCCCCc1nc(N)[n+]2c(c1C(=O)OCCCCNC(=N)N)CCC2	98%	89%	0.1 µM	100%	3.6 to 5.4 µM	100%	3.4 to 3.9 µM	100%	3.4 to 3.5 µM				
CCCCCCCCCc1cc2[n+](c(N)n1)CCC2	99%	82%	0.2 to 0.4 µM	100%	1.3 µM	100%	0.55 to 0.6 µM	100%	0.74 to 0.84 µM			0.32 to 0.86 µM	100%
CCCCCCCCC[C@@H]1N=C(N)N2CCCC2=C1C(=O)O	72%	0%											
CC[C@H]1C=CCC[C@@]2(C[C@@H]3CC[C@@H]4[C@H](C(=O)OCCCCCCCCCCCCCCCCC(=O)N(CCCN)CC(O)CCN)[C@]5(CCC[C@@H](C)O5)NC(=[N+]34)N2)O1 (stereo not given in full)	100%	96%	0.005 to 0.02 µM	100%	0.01 to 0.03 µM	100%			0.02 to 0.05 µM	0.2 µM	100%	0.04 to 0.07 µM	100%
CC[C@H]1C=CCC[C@@]2(C[C@@H]3CC[C@@H]4[C@H](C(=O)OCCCCCCCCCCCCCCCC(=O)N(CCCN)CC(O)CCN)[C@]5(CCC[C@@H](C)O5)NC(=[N+]34)N2)O1 (stereo not given in full)	99%	100%	0.005 µM	100%	0.004 to 0.006 µM	100%			0.007 µM	0.2 µM	100%	0.009 to 0.015 µM	100%
CC[C@H]1C=CCC[C@@]2(C[C@@H]3CC[C@@H]4[C@H](C(=O)OCCCCCCCCCCCCCCC(=O)N(CCCN)CC(O)CCN)[C@]5(CCC[C@@H](C)O5)NC(=[N+]34)N2)O1 (stereo not given in full)	100%	89%	0.3 µM	100%	5 to 5.4 µM	100%	3.2 to 3.4 µM	100%	3.1 to 3.4 µM				
